For series [1], the target named is T1, Multidrug efflux pump subunit AcrB (Escherichia coli (strain K12)) (UniProt P31224).
T1 sequence (whole entry): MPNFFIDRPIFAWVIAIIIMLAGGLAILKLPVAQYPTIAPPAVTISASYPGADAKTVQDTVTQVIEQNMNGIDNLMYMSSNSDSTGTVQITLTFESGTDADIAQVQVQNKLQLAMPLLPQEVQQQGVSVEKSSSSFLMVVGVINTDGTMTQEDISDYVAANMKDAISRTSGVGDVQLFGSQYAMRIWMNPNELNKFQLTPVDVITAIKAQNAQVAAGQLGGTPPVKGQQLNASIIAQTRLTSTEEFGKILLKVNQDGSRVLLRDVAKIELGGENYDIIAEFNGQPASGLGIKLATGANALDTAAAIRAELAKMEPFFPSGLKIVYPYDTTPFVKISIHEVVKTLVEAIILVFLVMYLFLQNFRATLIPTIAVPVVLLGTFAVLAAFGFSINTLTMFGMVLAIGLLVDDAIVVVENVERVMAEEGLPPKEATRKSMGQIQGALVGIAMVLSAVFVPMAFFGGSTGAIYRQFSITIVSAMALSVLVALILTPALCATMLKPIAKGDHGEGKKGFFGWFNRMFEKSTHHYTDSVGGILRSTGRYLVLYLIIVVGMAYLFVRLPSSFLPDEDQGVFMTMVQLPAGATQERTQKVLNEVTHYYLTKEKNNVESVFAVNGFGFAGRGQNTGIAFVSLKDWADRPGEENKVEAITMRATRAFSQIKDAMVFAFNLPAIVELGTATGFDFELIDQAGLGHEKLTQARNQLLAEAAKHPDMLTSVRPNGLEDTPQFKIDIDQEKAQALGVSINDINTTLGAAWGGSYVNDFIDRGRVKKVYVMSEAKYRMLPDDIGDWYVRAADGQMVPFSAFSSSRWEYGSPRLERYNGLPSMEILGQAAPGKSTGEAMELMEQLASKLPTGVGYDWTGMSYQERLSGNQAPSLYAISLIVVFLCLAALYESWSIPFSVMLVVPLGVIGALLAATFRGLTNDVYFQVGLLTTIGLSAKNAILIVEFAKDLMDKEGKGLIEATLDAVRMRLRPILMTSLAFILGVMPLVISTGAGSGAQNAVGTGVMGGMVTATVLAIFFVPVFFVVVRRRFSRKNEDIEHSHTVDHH
As to conditions: Escherichia coli BW25113; dose 32.0 µg/ml; call rule not given here.

Series [2] has as its target T1, Multidrug efflux pump subunit AcrB (Escherichia coli (strain K12)). The series is described as follows: Inhibition of AcrB in multidrug-resistant Escherichia coli BW25113 assessed as potentiation of levofloxacin-induced antibacterial activity by measuring levofloxacin MIC at 8 ug/ml by checkerboard titration method (reference value: 0.06 ug/ml). The note with it: dose 8.0 µg/ml.

Series [3] shares this target. The series can be described thus: Inhibition of AcrB in multidrug-resistant Escherichia coli BW25113 assessed as potentiation of levofloxacin-induced antibacterial activity by measuring levofloxacin MIC at 128 ug/ml by checkerboard titration method (reference value: 0.06 ug/ml). As to conditions: dose 128.0 µg/ml.
Series [4] shares this target. The series can be described thus: Inhibition of AcrB in multidrug-resistant Escherichia coli BW25113 assessed as potentiation of erythromycin-induced antibacterial activity by measuring erythromycin MIC at 8 ug/ml by checkerboard titration method (reference value: 64 ug/ml). The note with it: dose 8.0 µg/ml.
For series [5] the target is unchanged. The series can be described thus: Inhibition of AcrB in multidrug-resistant Escherichia coli BW25113 assessed as potentiation of chloramphenicol-induced antibacterial activity by measuring chloramphenicol MIC at 128 ug/ml by checkerboard titration method (reference value: 8 ug/ml). As to conditions: dose 128.0 µg/ml.
Series [6] has the same target. The series is described as follows: Inhibition of AcrB in multidrug-resistant Escherichia coli BW25113 assessed as potentiation of tetraphenylphosphonium-induced antibacterial activity by measuring tetraphenylphosphonium MIC at 8 ug/ml by checkerboard titration method (reference value: 1024 ug/ml). As to conditions: dose 8.0 µg/ml.
The target is the same in series [7]. The series is described as follows: Inhibition of AcrB in multidrug-resistant Escherichia coli BW25113 assessed as potentiation of erythromycin-induced antibacterial activity by measuring erythromycin MIC at 32 ug/ml by checkerboard titration method (reference value: 64 ug/ml). The note with it: dose 32.0 µg/ml.
For series [8] the target is unchanged. As to conditions: Escherichia coli BW25113; dose 16.0 µg/ml.
The next series relates to Cell membrane. The series can be described thus: Induction of outer membrane permeabilization in wild type Escherichia coli BW25113 assessed as increase in nitrocefin hydrolysis at 128 ug/ml in presence of CCCP by spectroscopic analysis. As to conditions: dose 128 µg/ml. A digest of the protocol:
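Intact E. coli were treated with 10 μM CCCP to block nitrocefin efflux, then given compound, nothing, or polymyxin B as permeabilizer control. Nitrocefin was added, and hydrolysis by periplasmic β-lactamase was followed as the rise in absorbance at 490 nm. Duplicate experiments were run on different days.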

Series [9] concerns the target T1, Multidrug efflux pump subunit AcrB (Escherichia coli (strain K12)). The series can be described thus: Inhibition of AcrB in multidrug-resistant Escherichia coli BW25113 assessed as potentiation of chloramphenicol-induced antibacterial activity by measuring chloramphenicol MIC at 8 ug/ml by checkerboard titration method (reference value: 8 ug/ml). As to conditions: dose 8.0 µg/ml.

The target is the same in series [10]. The series is described as follows: Inhibition of AcrB in multidrug-resistant Escherichia coli BW25113 assessed as potentiation of tetraphenylphosphonium-induced antibacterial activity by measuring tetraphenylphosphonium MIC at 128 ug/ml by checkerboard titration method (reference value: 1024 ug/ml). The note with it: dose 128.0 µg/ml.
For series [11] the target is unchanged. The series is described as follows: Inhibition of AcrB in multidrug-resistant Escherichia coli BW25113 assessed as potentiation of tetraphenylphosphonium-induced antibacterial activity by measuring tetraphenylphosphonium MIC at 32 ug/ml by checkerboard titration method (reference value: 1024 ug/ml). As to conditions: dose 32.0 µg/ml.
Series [12] has the same target. The series can be described thus: Inhibition of AcrB in multidrug-resistant Escherichia coli BW25113 assessed as potentiation of levofloxacin-induced antibacterial activity by measuring levofloxacin MIC at 32 ug/ml by checkerboard titration method (reference value: 0.06 ug/ml). The note with it: dose 32.0 µg/ml.
For series [13] the target is unchanged. The series can be described thus: Inhibition of AcrB in multidrug-resistant Escherichia coli BW25113 assessed as potentiation of chloramphenicol-induced antibacterial activity by measuring chloramphenicol MIC at 32 ug/ml by checkerboard titration method (reference value: 8 ug/ml). As to conditions: dose 32.0 µg/ml.
For series [14] the target is unchanged. The series can be described thus: Inhibition of AcrB in multidrug-resistant Escherichia coli BW25113 assessed as potentiation of tetraphenylphosphonium-induced antibacterial activity by measuring tetraphenylphosphonium MIC at 64 ug/ml by checkerboard titration method (reference value: 1024 ug/ml). As to conditions: dose 64.0 µg/ml.

Each structure is given as a SMILES string. ≈ marks a conversion by molar mass, not a printed value.

Turning to `CC1(C)CC(=O)c2ccc(OCCNC3CCCC3)cc2O1`, the MIC in series [1] was determined as 16 µg/mL (≈ 52.7 µM); in series [2], 0.06 µg/mL; in series [3], 0.03 µg/mL; in series [4], 64 µg/mL; in [5], 8 µg/mL; in series [6], 512 µg/mL. Further, the MIC in [7] came to 64 µg/mL; in series [8], 16 µg/mL (≈ 52.7 µM); in [9], 8 µg/mL; in [10] it was 512 µg/mL; in series [11], 512 µg/mL; in series [12], 0.03 µg/mL. In addition, the MIC came out at 8 µg/mL in [13] and 512 µg/mL in [14]. The Activity entry in the series with Cell membrane is “Not Active”.
With `Cc1ccccc1COc1cccc2c3c(c(-c4nnco4)cc12)CCC(C)(C)O3`, the MIC was found to be 16 µg/mL (≈ 40 µM) in series [1]; 0.06 µg/mL in [2]; 0.06 µg/mL in series [3]; 64 µg/mL in series [4]; 8 µg/mL in [5]; 512 µg/mL in series [6]. Moreover, the MIC was 32 µg/mL in series [7]; 16 µg/mL (≈ 40 µM) in [8]; 8 µg/mL in series [9]; 256 µg/mL in series [10]; 512 µg/mL in [11]; 0.06 µg/mL in series [12]. The MIC in series [13] turned out to be 8 µg/mL; in series [14], 512 µg/mL.
With `COc1cccc(COc2cccc3c4c(c(C(=O)N5CCOCC5)cc23)CCC(C)(C)O4)c1`, the MIC came out at 16 µg/mL (≈ 34.7 µM) in series [1]; 0.06 µg/mL in [2]; 0.06 µg/mL in series [3]; 64 µg/mL in series [4]; 2 µg/mL in [5]; 512 µg/mL in series [6]. For the same molecule, the MIC came to 32 µg/mL in [7]; 16 µg/mL (≈ 34.7 µM) in series [8]; 4 µg/mL in [9]; 128 µg/mL in series [10]; 512 µg/mL in [11]; 0.06 µg/mL in series [12]. Besides, the MIC was determined as 4 µg/mL in series [13] and 256 µg/mL in series [14]. For the same molecule, the Activity result with Cell membrane was “Not Active”.
As to `CC1(C)CCc2c(C(=O)N3CCOCC3)cc3c(OCc4ccc(C(F)(F)F)cc4)cccc3c2O1`, the MIC turned out to be 16 µg/mL (≈ 32 µM) in series [1]; 0.06 µg/mL in [2]; 0.06 µg/mL in [3]; 64 µg/mL in series [4]; 4 µg/mL in [5]; 512 µg/mL in [6]. The MIC in [7] is 64 µg/mL; in [8] it was 16 µg/mL (≈ 32 µM); in series [9] it was 8 µg/mL; in series [10], 256 µg/mL; in [11], 512 µg/mL; in [12], 0.06 µg/mL. The MIC came out at 8 µg/mL in series [13] and 512 µg/mL in series [14]. The Activity result with Cell membrane was “Not Active”.
On to `CC1(C)CCc2c(C(=O)O)cc3c(OCc4ccccc4)cccc3c2O1`, for which the MIC was 16 µg/mL (≈ 44.1 µM) in series [1]; 0.06 µg/mL in series [2]; 0.01 µg/mL in [3]; 64 µg/mL in series [4]; 1 µg/mL in [5]; 1020 µg/mL in series [6]. Besides, the MIC came to 64 µg/mL in series [7]; 16 µg/mL (≈ 44.1 µM) in [8]; 8 µg/mL in series [9]; 64 µg/mL in [10]; 512 µg/mL in series [11]; 0.06 µg/mL in series [12]. Besides, the figures for the MIC in [13] and in series [14] were 8 µg/mL and 256 µg/mL, respectively. Besides, the Activity entry in the series on Cell membrane is “Not Active”.
On to `CC1(C)CC(=O)c2ccc(OCC(=O)Nc3ccc(C#N)c(C(F)(F)F)c3)cc2O1`, for which the MIC was determined as 16 µg/mL (≈ 38.2 µM) in series [1]; 0.06 µg/mL in [2]; 64 µg/mL in series [4]; 1020 µg/mL in series [6]; 64 µg/mL in series [7]; 16 µg/mL (≈ 38.2 µM) in series [8]. Moreover, the MIC in series [9] came out at 8 µg/mL; in [11], 512 µg/mL; in series [12], 0.06 µg/mL; in series [13] it was 8 µg/mL; in series [14], 256 µg/mL.
On to `CC1(C)CCc2c(C(=O)N3CCOCC3)cc3c(OCc4ccccc4)cccc3c2O1`, for which the MIC in [1] was found to be 16 µg/mL (≈ 37.1 µM); in series [2], 0.03 µg/mL; in series [3], 0.03 µg/mL; in series [4], 64 µg/mL; in [5] it was 4 µg/mL; in series [6], 512 µg/mL. The MIC amounted to 64 µg/mL in [7]; 16 µg/mL (≈ 37.1 µM) in series [8]; 8 µg/mL in series [9]; 64 µg/mL in [10]; 512 µg/mL in [11]; 0.03 µg/mL in series [12]. In addition, the MIC was 4 µg/mL in series [13] and 512 µg/mL in [14]. The Activity entry with Cell membrane is given as “Not Active”.
In the case of `CC1(C)CCc2c(-c3nnco3)cc3c(OCc4ccccc4)cccc3c2O1`, the MIC in [1] is 16 µg/mL (≈ 41.4 µM); in series [2], 0.06 µg/mL; in [3], 0.06 µg/mL; in [4], 64 µg/mL; in series [5], 2 µg/mL; in [6], 512 µg/mL. For the same molecule, the MIC in series [7] is 32 µg/mL; in [8] it was 16 µg/mL (≈ 41.4 µM); in series [9], 8 µg/mL; in [10], 128 µg/mL; in [11], 512 µg/mL; in [12], 0.06 µg/mL. In addition, the MIC was 4 µg/mL in series [13] and 512 µg/mL in series [14]. The Activity result in the series on Cell membrane is “Not Active”.
Consider `CC1CN(C(=O)c2cc3c(OCc4c(Cl)cccc4Cl)cccc3c3c2CCC(C)(C)O3)CC(C)O1` (centres undefined), for which the MIC worked out at 16 µg/mL (≈ 30.3 µM) in series [1]; 0.03 µg/mL in series [2]; 0.03 µg/mL in series [3]; 64 µg/mL in series [4]; 8 µg/mL in [5]; 1020 µg/mL in [6]. Also, the MIC in [7] was found to be 64 µg/mL; in series [8], 16 µg/mL (≈ 30.3 µM); in series [9], 8 µg/mL; in series [10], 1020 µg/mL; in series [11], 1020 µg/mL; in series [12] it was 0.03 µg/mL. Besides, the MIC in series [13] came to 8 µg/mL; in [14], 1020 µg/mL.

The values above are taken from ChEMBL document CHEMBL4732114, “Design and structural optimization of novel 2H-benzo[h]chromene derivatives that target AcrB and reverse bacterial multidrug resistance” (Eur J Med Chem, 2021).
